The term IC50 denotes the concentration at which inhibition is half-maximal. A word on the Ki: it is the equilibrium dissociation constant of an inhibitor or competing ligand from its target. A higher Ki goes with a looser hold on the target. For orientation: inhibition means the share of the control response that was lost under treatment. Low readings indicate a response near the control, high ones a response far below the control.

This note sets out measurements from ChEMBL document CHEMBL3232978, “Efficient synthesis of novel glutamate homologues and investigation of their affinity and selectivity profile at ionotropic glutamate receptors” (Bioorg Med Chem Lett, 2014).

The target in assay [1] is kainate receptor (Rattus norvegicus). The assay is described as follows: Displacement of [3H]KAIN from kainate receptor in Sprague-Dawley rat brain cortical synaptic membranes after 1 hr by liquid scintillation counting.
For assay [2], the target named is Glutamate NMDA receptor. The assay is described as follows: Displacement of [3H]CGP39653 from NMDA receptor in Sprague-Dawley rat brain cortical synaptic membranes after 1 hr by liquid scintillation counting v. The method, boiled down: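 Competition binding on rat cortical membranes, with [3H]CGP39653 labelling NMDA receptor sites. Ki values were derived and expressed as mean pKi ± SEM from three independent experiments. Hill coefficients were also determined.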

The target in assay [3] is Glutamate receptor ionotropic, AMPA (Rattus norvegicus, UniProt P19490+P19491+P19492+P19493). Nature of the assay: Displacement of [3H]AMPA from AMPA receptor in Sprague-Dawley rat brain cortical synaptic membranes after 1 hr by liquid scintillation counting. The method, boiled down:
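Radioligand displacement in rat cortical membranes: [3H]AMPA labelled AMPA receptors and [3H]KA labelled kainate receptors. Results are reported as IC50 for displacement of the radioligand.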
In general terms: Displacement assays read how much labelled ligand stays bound in the presence of the test substance.

In assay [4] the target is Glutamate receptor ionotropic, AMPA (Rattus norvegicus) (UniProt P19491+P19492+P19493+P19490). Nature of the assay: Displacement of [3H]AMPA from AMPA receptor in Sprague-Dawley rat brain cortical synaptic membranes at 100 uM after 1 hr by liquid scintillation counting. In outline: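 In rat cortical membrane binding, test compounds were applied at a single concentration of 100 µM. Percent displacement of bound [3H]AMPA (AMPA sites) or [3H]KA (kainate sites) was recorded.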

Assay [5] deals with kainate receptor (Rattus norvegicus). The assay is described as follows: Displacement of [3H]KAIN from kainate receptor in Sprague-Dawley rat brain cortical synaptic membranes at 100 uM after 1 hr by liquid scintillation counting.
Assay [6] concerns the target Glutamate NMDA receptor. The assay is described as follows: Displacement of [3H]CPP from NMDA receptor in Sprague-Dawley rat brain cortical synaptic membranes after 1 hr by liquid scintillation counting v.

For the compound `N[C@H](CCCc1cscc1C(=O)O)C(=O)O`, the IC50 in assay [1] and in assay [3] was more than 100 µM throughout. In assay [2], this compound showed a Ki of 14 µM. The inhibition in assay [4] and in assay [5] was 5% in each case.
Consider `N[C@H](CCCC(=O)O)C(=O)O`, for which, in assay [6], the inhibitory constant (Ki) was determined as 13 µM.
In the case of `N[C@H](CCCc1ccccc1C(=O)O)C(=O)O`, the IC50 in assay [1] and in assay [3] was more than 100 µM each time. The same compound had a Ki in assay [2] of 32 µM. Moreover, the inhibition in assay [4] and in assay [5] was 5% each time.
Consider `N[C@H](C/C=C/c1cscc1C(=O)O)C(=O)O`, for which the half-inhibitory concentration (IC50) in assay [1] and in assay [3] was more than 100 µM in each case. This compound also yielded a Ki in assay [2] of 52 µM. In addition, the inhibition in assay [4] and in assay [5] was 5% each time.
`N[C@H](C/C=C/c1ccccc1C(=O)O)C(=O)O`: the IC50 in assay [1] and in assay [3] was more than 100 µM each time. The compound also came in with a Ki in assay [2] of more than 100 µM. Moreover, the inhibition in assay [4] and in assay [5] was 5% throughout.
